45 compounds from ChEMBL document CHEMBL1127532, “Presynaptic cholinergic modulators as potent cognition enhancers and analgesic drugs. 1. Tropic and 2-phenylpropionic acid esters” (J Med Chem, 1994) can be followed below.

For experiment [1], the species on record is Mus musculus. In words: Analgesic activity as percentage analgesic efficacy on male albino swiss-webster mice with the hotplate test. Also noted: concentration or dose not given beside the values. Type of experiment: functional. An outline of the steps: (§1)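 Hot-plate test at 52.5 ± 0.1 °C, 45 s cutoff, compound dosed at its maximal nontoxic dose (the highest dose giving no visible behavioural change to blinded observers). Efficacy = (maximum reaction time − pretest time) / the same difference for morphine-HCl 8 mg/kg sc × 100.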

The target of experiment [2] is Muscarinic acetylcholine receptor (Mus musculus) (UniProt Q920H4+Q9ERZ4+P12657+P32211+Q9ERZ3). In words: Analgesic activity after subcutaneous administration in male albino Swiss-Webster mice with the hotplate test. Type of experiment: functional, organism-based. An outline of the steps: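 Mouse hot-plate test, plate held at 52.5 ± 0.1 °C with a 45 s cutoff. Drug given subcutaneously, 8 to 20 mice per test. Potency expressed as ED50.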

The species entered for experiment [3] is Mus musculus. In words: Analgesic activity as percentage analgesic efficacy on male albino Swiss-Webster mice with the hotplate test; Inactive. Type of experiment: functional. An outline of the steps:
as §1

The species named for experiment [4] is Mus musculus. The experiment is described as follows: The compound was evaluated for the analgesic activity as percentage analgesic efficacy on male albino Swiss-Webster mice with the hotplate test; inactive. In kind it is functional, organism-based. An outline of the steps: as §1
Experiment [5] addresses Muscarinic acetylcholine receptor. In words: Binding affinity for [3H]QNB in membrane preparations from rat brain tissue. An outline of the steps: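 [3H]QNB binding to rat brain membrane preparations. pKi calculated with the LIGAND program, mean of at least three experiments.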
The species entered for experiment [6] is Mus musculus. The experiment is described as follows: The compound was evaluated for the analgesic activity as percentage analgesic efficacy on male albino Swiss-Webster mice with the hotplate test;Inactive. In kind it is functional, organism-based. An outline of the steps: as §1

The source made the active and inactive calls.

For orientation: ED50 means the dose that gives a 50% effect, or the effect in half of the subjects. In turn, `CC(C(=O)OC1CC2CCC(C1)N2C)c1ccc(Cl)c(Cl)c1` (configuration not stated) came in with an Analgesic efficacy in the experiment filed under Mus musculus [1] of 42%. Moreover, in experiment [2], the ED50 was 1 mg/kg.
Take `CC(COC1CC2CCC(C1)N2C)c1ccc(Br)cc1` (configuration not stated): the Analgesic efficacy in the experiment filed under Mus musculus [1] is 45%. This compound came in with a 50% effective dose (ED50) in experiment [2] of 32 mg/kg.
The like results for `CC(C(=O)OC1CC2CCC(C1)N2C)c1cccs1` (configuration not stated) were, in that order, 21% and 5.4 mg/kg.
The like results for `CC(C(=O)OC1CC2CCC(C1)N2C)c1ccccc1` (racemic) were, in that order, 35% and 5 mg/kg.
As for `CC(C(=O)OC1CC2CCC(C1)N2C)c1cccc(Cl)c1` (configuration not stated), the Analgesic efficacy in the experiment listed under Mus musculus [1] worked out at 71%. In experiment [2], this compound yielded an ED50 of 37 mg/kg.
The like results for `COc1ccc(C(C)C(=O)OC2CC3CCC(C2)N3C)cc1` (configuration not stated) were, in that order, 97% and 32 mg/kg.
As to `CCN(CC)CC#CCOC(=O)C(CO)c1ccccc1.O=C(O)C(Oc1ccccc1)C(Oc1ccccc1)C(=O)O` (configuration not stated), the Analgesic efficacy entry in the experiment listed under Mus musculus [3] was “inactive”.
As to `CCN1C2CCC1CC(OC(=O)C(C)c1ccc(Br)cc1)C2` (configuration not stated), the Analgesic efficacy result in the experiment listed under Mus musculus [4] is “inactive”.
Turning to `COc1ccc(C(CO)C(=O)OC2CC3CCC(C2)N3C)cc1` (configuration not stated), the Analgesic efficacy entry in the experiment filed under Mus musculus [3] is “inactive”.
For `CC(C(=O)OC1CC2CCC(C1)N2C)c1ccc(Br)cc1` (stereo in doubt; (-)-19), the Analgesic efficacy in the experiment filed under Mus musculus [1] worked out at 83%. This compound also returned a 50% effective dose (ED50) in experiment [2] of 16 mg/kg.
With `CC(C(=O)OC1CC2CCC(C1)N2C)c1ccccc1Br` (configuration not stated), in the experiment filed under Mus musculus [1], the Analgesic efficacy was 62%. The same compound displayed an ED50 in experiment [2] of 30 mg/kg.
Regarding `CCN(CC)CCOC(=O)C(C)c1ccc(Br)cc1` (configuration not stated), the Analgesic efficacy entry in the experiment filed under Mus musculus [3] is “inactive”.
With `CC(C(=O)OC1CC2CCC(C1)N2C)c1ccsc1` (configuration not stated), in the experiment listed under Mus musculus [1], the Analgesic efficacy was 44%. In experiment [2], this compound had an ED50 of 22 mg/kg.
The corresponding values for `C[C@H](C(=O)OC1CC2CCC(C1)N2C)c1ccccc1` (some centres not stated) are 29% and 3.1 mg/kg.
The corresponding values for `CC(C(=O)OC1CC2CCC(C1)N2C)c1ccc(Br)cc1` (single isomer, unassigned; (+)) are 92% and 17 mg/kg.
The compound `CN1CCC(OC(=O)C(CO)c2ccc(Cl)cc2)CC1` (configuration not stated) showed an Analgesic efficacy in the experiment filed under Mus musculus [1] of 26%. In experiment [2], the median effective dose (ED50) came to 5 mg/kg.
The like results for `CCN1C2CCC1CC(OC(=O)C(CO)c1ccccc1)C2` (configuration not stated) were, in that order, 33% and 7.3 mg/kg.
The corresponding values for `CC(C)Cc1ccc(C(C)C(=O)OC2CC3CCC(C2)N3C)cc1` (configuration not stated) are 40% and 27 mg/kg.
In the case of `CC(C(=O)OCCCN(C)C)c1ccc(Br)cc1` (configuration not stated), the Analgesic efficacy entry in the experiment filed under Mus musculus [3] is “inactive”.
Turning to `CCN(CC)CCOC(=O)C(CO)c1ccc(Cl)cc1` (configuration not stated), the Analgesic efficacy result in the experiment filed under Mus musculus [3] was “inactive”.
For the compound `CN1C2CCC1CC(OC(=O)Cc1ccc(Br)cc1)C2` (configuration not stated), in the experiment filed under Mus musculus [3], the Analgesic efficacy entry was “inactive”.
In turn, `CC(C(=O)OC1CC2CCC(C1)N2Cc1ccccc1)c1ccc(Br)cc1` (configuration not stated) gave an Analgesic efficacy in the experiment filed under Mus musculus [1] of 34%. In experiment [2], this compound registered a median effective dose (ED50) of 28 mg/kg.
The corresponding values for `CCC(C(=O)OC1CC2CCC(C1)N2C)c1ccc(Br)cc1` (configuration not stated) are 81% and 33 mg/kg.
The corresponding values for `CC(C(=O)OC1CC2CCC(C1)N2C)c1ccc(C(F)(F)F)cc1` (configuration not stated) are 26% and 31 mg/kg.
The like results for `CC(C(=O)OC1CC2CCC(C1)N2C)c1ccc([N+](=O)[O-])cc1` (configuration not stated) were, in that order, 38% and 18 mg/kg.
In the case of `CC(C(=O)OC1CC2CCC(C1)N2C)c1ccc(Cl)cc1.O=C(O)/C=C\C(=O)O` (configuration not stated), the Analgesic efficacy in the experiment listed under Mus musculus [1] was found to be 83%. Moreover, the ED50 in experiment [2] turned out to be 36 mg/kg. Moreover, in experiment [5], the “Log Ki” value is on record as -7.02.
Regarding `CC(C(=O)OC1CCN(C)CC1)c1ccc(Br)cc1` (configuration not stated), the Analgesic efficacy result in the experiment listed under Mus musculus [3] was “inactive”.
For the compound `CC(C(=O)OC1CC2CCC(C1)N2C)c1ccc(Br)cc1.O=C(O)/C=C\C(=O)O` (racemic), the “Log Ki” value in experiment [5] is recorded as -6.96.
Consider `CCN(CC)CC#CCOC(=O)C(C)c1ccc(Br)cc1` (configuration not stated), for which the Analgesic efficacy entry in the experiment filed under Mus musculus [3] is “inactive”.
Consider `C[C@@H](C(=O)OC1CC2CCC(C1)N2C)c1ccccc1` (some centres not stated), for which the Analgesic efficacy result in the experiment listed under Mus musculus [6] was “inactive”.
Turning to `CN1C2CCC1CC(OC(=O)C(Cl)c1ccccc1)C2` (configuration not stated), the Analgesic efficacy result in the experiment listed under Mus musculus [3] is “inactive”.
`O=C(OC1CC2CCC(C1)N2)C(CO)c1ccccc1` (configuration not stated) showed an Analgesic efficacy in the experiment listed under Mus musculus [1] of 35%. In experiment [2], this compound registered an ED50 of 5 mg/kg.
On to `CC(C(=O)OC1CC2CCC(C1)N2C)c1ccc(Br)cc1` (racemic), for which, in the experiment filed under Mus musculus [1], the Analgesic efficacy stood at 101%.
With `CC(C(=O)OC1CC2CCC(C1)N2)c1ccc(Br)cc1` (configuration not stated), in the experiment filed under Mus musculus [3], the Analgesic efficacy result was “inactive”.
Take `CN1[C@@H]2CC[C@H]1C[C@@H](OC(=O)C(CO)c1ccccc1)C2` (mixture of isomers): in the experiment listed under Mus musculus [1], the Analgesic efficacy was determined as 42%. For the same compound, it took a dose of 0.7 mg/kg to reach the 50% effect level in experiment [2] (ED50).
`CC(Cc1ccc(Cl)cc1)C(=O)OC1CC2CCC(C1)N2C` (configuration not stated): in the experiment listed under Mus musculus [3], the Analgesic efficacy entry was “inactive”.
Still for that read-out and setting: as for `CN1C2CCC1CC(OC(=O)Cc1ccccc1)C2` (configuration not stated), the entry is “inactive”.
For `CN1[C@@H]2CC[C@H]1C[C@H](OC(=O)[C@@H](CO)c1ccccc1)C2`, the Analgesic efficacy in the experiment filed under Mus musculus [1] amounted to 41%. Further, the median effective dose (ED50) in experiment [2] came to 0.7 mg/kg.
The corresponding values for `CC(C(=O)OC1CC2CCC(C1)N2C)c1ccc(F)cc1` (configuration not stated) are 79% and 31 mg/kg.
As for `CC(C(=O)OC1CC2CCC(C1)N2C)c1ccc(N(C)C)cc1` (configuration not stated), in the experiment listed under Mus musculus [3], the Analgesic efficacy result is “inactive”.
Turning to `CC(C(=O)OC1CC2CCC(C1)N2C)c1ccccc1Cl` (configuration not stated), the Analgesic efficacy in the experiment listed under Mus musculus [1] amounted to 83%. Further, it took a dose of 36 mg/kg to reach the 50% effect level in experiment [2] (ED50).
The like results for `CC(C(=O)OC1CC2CCC(C1)N2C)c1ccc(N)cc1` (configuration not stated) were, in that order, 41% and 6 mg/kg.
Take `CN1[C@@H]2CC[C@H]1C[C@H](OC(=O)[C@H](CO)c1ccccc1)C2`: the Analgesic efficacy entry in the experiment listed under Mus musculus [3] is “inactive”.
Same read-out and setting: as for `CN(C)CCCOC(=O)C(CO)c1ccccc1.O=C(O)C(Oc1ccccc1)C(Oc1ccccc1)C(=O)O` (configuration not stated), the entry is “inactive”.
For the compound `CN1C2CCC1CC(OC(=O)C(CO)c1ccc(Cl)cc1)C2` (configuration not stated), the Analgesic efficacy in the experiment listed under Mus musculus [1] is 37%. Also, the ED50 in experiment [2] is 0.6 mg/kg.
